Test results reported in ChEMBL document CHEMBL1152452, “Modifications incorporated in CpG motifs of oligodeoxynucleotides lead to antagonist activity of toll-like receptors 7 and 9” (2009).
Activity calls are given as the source filed them. The rule behind the calls is not given here.

Columns and labels:
Mus musculus [1] = assay: Immunostimulatory activity in C57BL/6 mouse assessed as inhibition of TLR7 agonist-induced IL6 production in serum at 5 mg/kg, sc administered 24 hrs prior to TLR7 agonist challenge measured after 2 hrs by Luminex multiplex assay; format: functional; conditions: C57BL/6, sc, route subcutaneous
Mus musculus [2] = assay: Immunostimulatory activity in C57BL/6 mouse assessed as inhibition of TLR3 agonist-induced IL10 production in serum at 10 mg/kg, sc administered 24 hrs prior to TLR3 agonist challenge measured after 2 hrs by Luminex multiplex assay
Mus musculus [3] = assay: Immunostimulatory activity in C57BL/6 mouse assessed as inhibition of TLR3 agonist-induced MIP1a production in serum at 10 mg/kg, sc administered 24 hrs prior to TLR3 agonist challenge measured after 2 hrs by Luminex multiplex assay
Mus musculus [4] = assay: Immunostimulatory activity in C57BL/6 mouse assessed as inhibition of 5'-CTATCTGACGTTCTCTGT-3'-induced IL12 production in serum at 10 mg/kg, sc administered 48 hrs prior to 5'-CTATCTGACGTTCTCTGT-3' challenge measured after 2 hrs by sandwich ELISA; format: functional; conditions: C57BL/6, sc, route subcutaneous
Method in brief: (§1)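 C57BL/6 mice received 10 mg/kg ODN sc in the right flank. The TLR9 agonist ODN was then given at 0.5 mg/kg sc in the left flank 24, 48 or 72 h later. Serum IL-12 was measured by ELISA 2 h after challenge. Naive serum served as reference. Representative of three experiments.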

Mus musculus [5] = assay: Immunostimulatory activity in C57BL/6 mouse assessed as inhibition of LPS-induced KC production in serum at 10 mg/kg, sc administered 24 hrs prior to LPS challenge measured after 2 hrs by Luminex multiplex assay
Mus musculus [6] = assay: Immunostimulatory activity in C57BL/6 mouse assessed as inhibition of LPS-induced TNFalpha production in serum at 10 mg/kg, sc administered 24 hrs prior to LPS challenge measured after 2 hrs by Luminex multiplex assay
Mus musculus [7] = assay: Immunostimulatory activity in C57BL/6 mouse assessed as inhibition of TLR7 agonist-induced IL10 production in serum at 5 mg/kg, sc administered 24 hrs prior to TLR7 agonist challenge measured after 2 hrs by Luminex multiplex assay; format: functional; conditions: C57BL/6, sc, route subcutaneous
Mus musculus [8] = assay: Immunostimulatory activity in C57BL/6 mouse assessed as inhibition of TLR3 agonist-induced IL12 production in serum at 10 mg/kg, sc administered 24 hrs prior to TLR3 agonist challenge measured after 2 hrs by Luminex multiplex assay
Mus musculus [9] = assay: Immunostimulatory activity in C57BL/6 mouse assessed as inhibition of TLR7 agonist-induced KC production in serum at 5 mg/kg, sc administered 24 hrs prior to TLR7 agonist challenge measured after 2 hrs by Luminex multiplex assay; format: functional; conditions: C57BL/6, sc, route subcutaneous
Mus musculus [10] = assay: Immunostimulatory activity in C57BL/6 mouse assessed as inhibition of LPS-induced MIP1a production in serum at 10 mg/kg, sc administered 24 hrs prior to LPS challenge measured after 2 hrs by Luminex multiplex assay
Mus musculus [11] = assay: Immunostimulatory activity in C57BL/6 mouse assessed as inhibition of 5'-CTATCTGACGTTCTCTGT-3'-induced IL12 production in serum at 10 mg/kg, sc administered 24 hrs prior to 5'-CTATCTGACGTTCTCTGT-3' challenge measured after 2 hrs by sandwich ELISA; format: functional; conditions: C57BL/6, sc, route subcutaneous; method in brief: as §1
Mus musculus [12] = assay: Immunostimulatory activity in C57BL/6 mouse assessed as inhibition of 5'-CTATCTGACGTTCTCTGT-3'-induced MIP1a production in serum at 5 mg/kg, sc administered 24 hrs prior to 5'-CTATCTGACGTTCTCTGT-3' challenge measured after 2 hrs by Luminex multiplex assay; format: functional; conditions: C57BL/6, sc, route subcutaneous
Mus musculus [13] = assay: Immunostimulatory activity in C57BL/6 mouse assessed as inhibition of TLR3 agonist-induced IL6 production in serum at 10 mg/kg, sc administered 24 hrs prior to TLR3 agonist challenge measured after 2 hrs by Luminex multiplex assay
Mus musculus [14] = assay: Immunostimulatory activity in C57BL/6 mouse assessed as inhibition of LPS-induced IP10 production in serum at 10 mg/kg, sc administered 24 hrs prior to LPS challenge measured after 2 hrs by Luminex multiplex assay
Mus musculus [15] = assay: Immunostimulatory activity in C57BL/6 mouse assessed as inhibition of LPS-induced IL6 production in serum at 10 mg/kg, sc administered 24 hrs prior to LPS challenge measured after 2 hrs by Luminex multiplex assay
Mus musculus [16] = assay: Immunostimulatory activity in C57BL/6 mouse assessed as inhibition of LPS-induced MCP1 production in serum at 10 mg/kg, sc administered 24 hrs prior to LPS challenge measured after 2 hrs by Luminex multiplex assay
Mus musculus [17] = assay: Immunostimulatory activity in C57BL/6 mouse assessed as inhibition of LPS-induced IL12 production in serum at 10 mg/kg, sc administered 24 hrs prior to LPS challenge measured after 2 hrs by Luminex multiplex assay
Mus musculus [18] = assay: Immunostimulatory activity in C57BL/6 mouse assessed as inhibition of 1 mg/kg 5'-CTATCTGACGTTCTCTGT-3'-induced IL12 production in serum at 10 mg/kg, sc administered 24 hrs prior to 5'-CTATCTGACGTTCTCTGT-3' challenge measured after 2 hrs by sandwich ELISA; format: functional
Method in brief: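 C57BL/6 mice received 10 mg/kg ODN sc in the right flank. After 24 h, the CpG TLR9 agonist ODN was given sc in the left flank at 0.25, 0.5 or 1 mg/kg. Serum IL-12 was measured by ELISA 2 h after challenge. Naive mice served as reference. Representative of two experiments.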

**Q.** How did the inhibition in vivo at 5 mg/kg (Mus musculus [1]) turn out when COC1[C@H](n2cnc3c(=O)[nH]c(N)nc32)O[C@H](COP(=O)(S)O[C@H]2C[C@H](n3cc(C)c(N)nc3=O)O[C@@H]2COP(=O)(S)O[C@H]2C[C@H](n3cnc4c(N)ncnc43)O[C@@H]2COP(=O)(S)O[C@H]2C[C@H](n3cnc4c(=O)[nH]c(N)nc43)O[C@@H]2COP(=O)(S)O[C@H]2C[C@H](n3cc(C)c(=O)[nH]c3=O)O[C@@H]2COP(=O)(S)O[C@H]2C[C@H](n3ccc(N)nc3=O)O[C@@H]2COP(=O)(S)O[C@H]2C[C@H](n3cc(C)c(=O)[nH]c3=O)O[C@@H]2COP(=O)(S)O[C@H]2C[C@H](n3cnc4c(N)ncnc43)O[C@@H]2COP(=O)(S)O[C@H]2C[C@H](n3cc(C)c(=O)[nH]c3=O)O[C@@H]2COP(=O)(S)O[C@H]2C[C@H](n3ccc(N)nc3=O)O[C@@H]2CO)[C@H]1OP(=O)(S)OC[C@H]1O[C@@H](n2cc(C)c(=O)[nH]c2=O)C[C@@H]1OP(=O)(S)OC[C@H]1O[C@@H](n2cc(C)c(=O)[nH]c2=O)C[C@@H]1OP(=O)(S)OC[C@H]1O[C@@H](n2ccc(N)nc2=O)C[C@@H]1OP(=O)(S)OC[C@H]1O[C@@H](n2cc(C)c(=O)[nH]c2=O)C[C@@H]1OP(=O)(S)OC[C@H]1O[C@@H](n2ccc(N)nc2=O)C[C@@H]1OP(=O)(S)OC[C@H]1O[C@@H](n2cc(C)c(=O)[nH]c2=O)C[C@@H]1OP(=O)(S)OC[C@H]1O[C@@H](n2cnc3c(=O)[nH]c(N)nc32)C[C@@H]1OP(=O)(S)OC[C@H]1O[C@@H](n2cc(C)c(=O)[nH]c2=O)C[C@@H]1O (stereo partly drawn) was run?
**A.** The inhibition in vivo at 5 mg/kg was 50%.

**Q.** What about the Activity (Mus musculus [2]) of the same molecule?
**A.** The Activity was “inactive”.

**Q.** What about the Activity (Mus musculus [3]) of the same molecule?
**A.** The Activity was “inactive”.

**Q.** What about the inhibition in vivo at 10 mg/kg (Mus musculus [4]) of the same molecule?
**A.** The inhibition in vivo at 10 mg/kg was 57%.

**Q.** And the Activity (Mus musculus [5])?
**A.** The Activity was “inactive”.

**Q.** And the Activity (Mus musculus [6])?
**A.** The Activity was “inactive”.

**Q.** What about the inhibition in vivo at 5 mg/kg (Mus musculus [7]) of the same molecule?
**A.** The inhibition in vivo at 5 mg/kg was 50%.

**Q.** What about the Activity (Mus musculus [8]) of the same molecule?
**A.** Its Activity is “inactive”.

**Q.** And the inhibition in vivo at 5 mg/kg (Mus musculus [9])?
**A.** The inhibition in vivo at 5 mg/kg was 50%.

**Q.** And the Activity (Mus musculus [10])?
**A.** The Activity was “inactive”.

**Q.** And the inhibition in vivo at 10 mg/kg (Mus musculus [11])?
**A.** The inhibition in vivo at 10 mg/kg was 81%.

**Q.** What about the inhibition in vivo at 5 mg/kg (Mus musculus [12]) of the same molecule?
**A.** The inhibition in vivo at 5 mg/kg was 50%.

**Q.** And the Activity (Mus musculus [13])?
**A.** The Activity was “inactive”.

**Q.** What about the Activity (Mus musculus [14]) of the same molecule?
**A.** Its Activity is “inactive”.

**Q.** What about the Activity (Mus musculus [15]) of the same molecule?
**A.** Its Activity is “inactive”.

**Q.** What about the Activity (Mus musculus [16]) of the same molecule?
**A.** Its Activity is “inactive”.

**Q.** And the Activity (Mus musculus [17])?
**A.** Its Activity is “inactive”.

**Q.** What about the “inhibition (INH)” value (Mus musculus [18]) of the same molecule?
**A.** The value was 46%.
